From ChEMBL document CHEMBL3865785, “Dopaminergic isoquinolines with hexahydrocyclopenta[ij]-isoquinolines as D2-like selective ligands” (Eur J Med Chem, 2016) come the findings set out here.

Broadly, the Ki is a measure of affinity in units of concentration, obtained from inhibition or displacement. High values mean weaker binding, low ones tighter binding. Usually pKi stands for the negative decadic logarithm of the Ki, by convention in mol/L.

A short description of data set [1]: Induction of apoptosis in human neutrophils assessed as early apoptotic cells at 30 uM measured after 24 hrs by Annexin-V-FITC/propidium iodide staining-based flow cytometric analysis (reference value: 1.1%). Format: cell-based. The settings on record: neutrophil.
Data set [2] in a line: Displacement of [3H]SCH23390 from D1-like dopaminergic receptor (unknown origin) in striatal membrane measured after 1 hr by liquid scintillation counting method. The data set is classed as cell membranes, Homo sapiens, Striatum. The procedure, abridged:
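Striatal membranes homogenized in 50 mM Tris-HCl pH 7.4, centrifuged twice at 20000 g. Resuspended in Tris with 5 mM MgSO4, 0.5 mM EDTA, 0.02% ascorbic acid. 100 µg protein incubated 1 h at 25 °C with 0.25 nM (final) [3H]SCH 23390 plus drug. Nonspecific binding defined with 30 μM SK&F 38393. GF/B filtration, scintillation counting. Mean ± SEM, n = 3.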
A general note: Loss of bound radioactivity is the signal in a displacement assay; it reports binding, not function.

The species named for the next data set is Homo sapiens. The data set can be described thus: Selectivity ratio of Ki for D1-like dopaminergic receptor (unknown origin) in striatal membranes to Ki for D2-like dopaminergic receptor (unknown origin) in striatal membranes. Format: cell membranes.
The nature of data set [3]: Cytotoxicity against HUVEC assessed as reduction in cell viability at 30 uM measured after 24 hrs by MTT assay relative to control. The data set is classed as toxicity, cell-based. The settings on record: human. A digest of the protocol:
(§1)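 Neutrophils isolated from healthy-donor buffy coats by Ficoll-Hypaque gradient; HUVEC from collagenase isolation, passage ≤1. Cells at 10^5 per 100 µL supplemented RPMI, incubated 24 h at 37 °C with or without compound (30 μM). MTT added (solution made at 2 mg/mL in PBS), further 3 h at 37 °C; colorimetric readout vs vehicle. Mean ± SEM, n = 3 independent experiments.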

Data set [4] in a line: Induction of apoptosis in human neutrophils assessed as viable cells at 30 uM measured after 24 hrs by Annexin-V-FITC/propidium iodide staining-based flow cytometric analysis (reference value: 93.52%). The settings on record: read-out: Activity. Format: cell-based, Neutrophil.
Data set [5] can be described thus: Cytotoxicity against human neutrophils assessed as reduction in cell viability at 30 uM measured after 24 hrs by MTT assay relative to control. The data set is classed as toxicity, cell-based. The note with it: neutrophil. A digest of the protocol: as §1
Data set [6] can be described thus: Induction of apoptosis in HUVEC at 30 uM measured after 24 hrs by Annexin-V-FITC/propidium iodide staining-based flow cytometric analysis. Format: cell-based. The note with it: human. Background: In flow cytometry, cells or beads pass a laser one at a time.
The nature of data set [7]: Displacement of [3H]raclopride from D2-like dopaminergic receptor (unknown origin) in striatal membrane measured after 1 hr by liquid scintillation counting method. Format: cell membranes, Homo sapiens, Striatum. A digest of the protocol:
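Striatal membranes washed by four 20000 g centrifugations. Resuspended in Tris buffer with 120 mM NaCl, 5 mM KCl, 1 mM CaCl2, 1 mM MgCl2, 0.1% ascorbic acid. 200 µg protein incubated 1 h at 25 °C with 0.5 nM (final) [3H]raclopride plus drug. Nonspecific binding defined with 50 µM apomorphine. Filtration, scintillation counting. Mean ± SEM, n = 3.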

Data set [8] in a line: Induction of apoptosis in human neutrophils assessed as late apoptotic cells at 30 uM measured after 24 hrs by Annexin-V-FITC/propidium iodide staining-based flow cytometric analysis (reference value: 0.06%). Format: cell-based. The note with it: neutrophil.
Data set [9] in a line: Induction of apoptosis in human neutrophils assessed as necrotic cells at 30 uM measured after 24 hrs by Annexin-V-FITC/propidium iodide staining-based flow cytometric analysis (reference value: 5.33%). Format: cell-based. The settings on record: neutrophil.

Each structure is given as a SMILES string.

As for `CN1CCc2cc(O)c(O)cc2C1/C=C/c1ccccc1` (centres undefined), the Activity in data set [1] is recorded as 3.24%; in data set [3] it was “Non-Toxic”; in data set [5], “Non-Toxic”; in data set [6], “Non-Toxic”; in data set [8], 0.12%; in data set [9] it was 6.94%. Also, the inhibitory constant (Ki) in data set [2] was determined as 3.19 µM; in data set [7], 0.057 µM. Further, the pKi in [2] stood at 5.498; in data set [7] it was 7.264. In addition, in the data set listed under Homo sapiens, the Ratio Ki came out at 55.9. Also, the viability at 24 h, 30 µM in data set [4] worked out at 89.7%.
In [2], `C=CCN1CCc2cc(OC)c(OC)cc2C1/C=C/C` (centres undefined) returned a Ki of 37.6 µM and a pKi of 4.432. The Ratio Ki in the data set filed under Homo sapiens worked out at 2.72. In data set [7], this compound returned an inhibition constant Ki of 13.8 µM and a negative-log Ki (pKi) of 4.86.
With `COc1cc2c(cc1OC)C(/C=C/c1ccccc1)NCC2` (centres undefined), the Ki in [2] was 4.56 µM; in [7], 6.18 µM. Also, the pKi in data set [2] is recorded as 5.36; in [7] it was 5.244. In the data set filed under Homo sapiens, the Ratio Ki was determined as 0.74.
In data set [2], `C/C=C/C1NCCc2cc(O)c(O)cc21` (centres undefined) registered an inhibition constant Ki of 57.7 µM and a pKi of 4.246. The Ratio Ki in the data set listed under Homo sapiens turned out to be 126. Moreover, in data set [7], the Ki amounted to 0.458 µM and the negative logarithm of the Ki (pKi) was determined as 6.352.
In data set [2], `COc1cc2c(cc1OC)C(/C=C/c1ccccc1)N(C)CC2` (centres undefined) showed an inhibition constant Ki of 6.2 µM and a pKi of 5.251. Besides, the Ratio Ki in the data set filed under Homo sapiens came to 14.2. In data set [7], this compound gave a Ki of 0.436 µM and a pKi of 6.376.
Turning to `C=CCN1CCc2cc(O)c(O)c3c2C1CC3c1ccccc1` (centres undefined), the Activity in data set [1] is given as 6.86%; in [3], “Non-Toxic”; in data set [5], “Toxic”; in data set [6], “Non-Toxic”; in data set [8] it was 0.33%; in data set [9], 3.03%. For the same compound, the viability at 24 h, 30 µM in [4] turned out to be 89.9%.
As for `C=CCN1CCc2cc(O)c(O)cc2C1/C=C/C` (centres undefined), the Activity in [1] is given as 0.28%; in [3], “Non-Toxic”; in data set [5] it was “Non-Toxic”; in [6], “Non-Toxic”; in data set [8], 0.11%; in data set [9] it was 0.1%. For the same compound, the Ki is 1.71 µM in [2] and 0.018 µM in data set [7]. In addition, the values for the negative logarithm of the Ki (pKi) in data set [2] and in data set [7] were 5.766 and 7.749, respectively. The Ratio Ki in the data set listed under Homo sapiens was found to be 95.2. For the same compound, the viability at 24 h, 30 µM in data set [4] came to 93.5%.
Turning to `C/C=C/C1c2cc(OC)c(OC)cc2CCN1C` (centres undefined), the Ki turned out to be 18.3 µM in data set [2] and 14.7 µM in data set [7]. For the same compound, the pKi in [2] was 4.74; in data set [7], 4.833. The Ratio Ki in the data set listed under Homo sapiens was determined as 1.24.
The corresponding values for `C=CCN1CCc2cc(OC)c(OC)cc2C1/C=C/c1ccccc1` (centres undefined) are 7.68 µM, 1.17 µM, 5.133, 5.942 and 6.58.
In the case of `Oc1cc2c3c(c1O)C(c1ccccc1)CC3NCC2` (centres undefined), the Activity in [1] is reported as 0.08%; in [3] it was “Non-Toxic”; in data set [5], “Non-Toxic”; in data set [6] it was “Non-Toxic”; in data set [8] it was 0.05%; in data set [9], 4.53%. For the same compound, the viability at 24 h, 30 µM in data set [4] came to 95.3%.
For `C=CCN1CCc2cc(O)c(O)cc2C1/C=C/c1ccccc1` (centres undefined), the Activity in data set [1] is 0.15%; in [3], “Non-Toxic”; in [5] it was “Non-Toxic”; in data set [6] it was “Non-Toxic”; in data set [8] it was 0.16%; in data set [9], 6.11%. In addition, the Ki was found to be 6.04 µM in [2] and 0.041 µM in [7]. The pKi was determined as 5.267 in data set [2] and 7.408 in data set [7]. Besides, the Ratio Ki in the data set filed under Homo sapiens stood at 147. For the same compound, the viability at 24 h, 30 µM in [4] came out at 93.6%.
Take `CN1CCc2cc(O)c(O)c3c2C1CC3c1ccccc1` (centres undefined): the Activity in [1] is listed as 0.15%; in data set [3] it was “Non-Toxic”; in data set [5], “Non-Toxic”; in [6] it was “Non-Toxic”; in data set [8], 3.06%; in [9], 5.05%. Further, the viability at 24 h, 30 µM in data set [4] amounted to 94.7%.
As for `Oc1cc2c(cc1O)C(/C=C/c1ccccc1)NCC2` (centres undefined), the inhibition constant Ki worked out at 9.57 µM in data set [2] and 1.42 µM in [7]. Also, the pKi was 5.048 in data set [2] and 5.869 in data set [7]. Besides, in the data set filed under Homo sapiens, the Ratio Ki was 6.73.
With `NCCc1ccc(O)c(O)c1` [DOPAMINE], in data set [2], affinity was put at a Ki of 0.55 µM and the pKi is 6.26. Besides, the Ratio Ki in the data set listed under Homo sapiens came out at 0.98. In [7], this compound had a Ki of 0.56 µM and a pKi of 6.837.
The corresponding values for `C/C=C/C1NCCc2cc(OC)c(OC)cc21` (centres undefined) are 45.6 µM, 4.347, 5.15, 8.86 µM and 5.059.
Regarding `C/C=C/C1c2cc(O)c(O)cc2CCN1C` (centres undefined), the Activity in data set [1] is given as 3.95%; in data set [3], “Non-Toxic”; in data set [5] it was “Non-Toxic”; in data set [6], “Non-Toxic”; in data set [8], 0.3%; in data set [9], 2.43%. The figures for the Ki in data set [2] and in data set [7] were 1.29 µM and 0.072 µM, respectively. For the same compound, the pKi was 5.897 in [2] and 7.181 in data set [7]. In addition, the Ratio Ki in the data set filed under Homo sapiens turned out to be 17.9. In addition, in data set [4], the viability at 24 h, 30 µM is 93.3%.
